SMILES strings stand for the structures.

Series [1] can be described thus: Half life in mouse at 3 mg/kg, iv and 10 mg/kg, po. The note with it: in vivo.
The nature of series [2]: Volume of distribution at steady state in mouse at 3 mg/kg, iv and 10 mg/kg, po. Type of series: ADME, organism-based. The note with it: in vivo, read-out: Vdss.
The nature of series [3]: Plasma clearance in mouse at 3 mg/kg, iv and 10 mg/kg, po. Type of series: ADME, organism-based.
Another series concerns the target T1, Nitric oxide synthase 3 (Homo sapiens, UniProt P29474).
T1 sequence (P29474 whole entry): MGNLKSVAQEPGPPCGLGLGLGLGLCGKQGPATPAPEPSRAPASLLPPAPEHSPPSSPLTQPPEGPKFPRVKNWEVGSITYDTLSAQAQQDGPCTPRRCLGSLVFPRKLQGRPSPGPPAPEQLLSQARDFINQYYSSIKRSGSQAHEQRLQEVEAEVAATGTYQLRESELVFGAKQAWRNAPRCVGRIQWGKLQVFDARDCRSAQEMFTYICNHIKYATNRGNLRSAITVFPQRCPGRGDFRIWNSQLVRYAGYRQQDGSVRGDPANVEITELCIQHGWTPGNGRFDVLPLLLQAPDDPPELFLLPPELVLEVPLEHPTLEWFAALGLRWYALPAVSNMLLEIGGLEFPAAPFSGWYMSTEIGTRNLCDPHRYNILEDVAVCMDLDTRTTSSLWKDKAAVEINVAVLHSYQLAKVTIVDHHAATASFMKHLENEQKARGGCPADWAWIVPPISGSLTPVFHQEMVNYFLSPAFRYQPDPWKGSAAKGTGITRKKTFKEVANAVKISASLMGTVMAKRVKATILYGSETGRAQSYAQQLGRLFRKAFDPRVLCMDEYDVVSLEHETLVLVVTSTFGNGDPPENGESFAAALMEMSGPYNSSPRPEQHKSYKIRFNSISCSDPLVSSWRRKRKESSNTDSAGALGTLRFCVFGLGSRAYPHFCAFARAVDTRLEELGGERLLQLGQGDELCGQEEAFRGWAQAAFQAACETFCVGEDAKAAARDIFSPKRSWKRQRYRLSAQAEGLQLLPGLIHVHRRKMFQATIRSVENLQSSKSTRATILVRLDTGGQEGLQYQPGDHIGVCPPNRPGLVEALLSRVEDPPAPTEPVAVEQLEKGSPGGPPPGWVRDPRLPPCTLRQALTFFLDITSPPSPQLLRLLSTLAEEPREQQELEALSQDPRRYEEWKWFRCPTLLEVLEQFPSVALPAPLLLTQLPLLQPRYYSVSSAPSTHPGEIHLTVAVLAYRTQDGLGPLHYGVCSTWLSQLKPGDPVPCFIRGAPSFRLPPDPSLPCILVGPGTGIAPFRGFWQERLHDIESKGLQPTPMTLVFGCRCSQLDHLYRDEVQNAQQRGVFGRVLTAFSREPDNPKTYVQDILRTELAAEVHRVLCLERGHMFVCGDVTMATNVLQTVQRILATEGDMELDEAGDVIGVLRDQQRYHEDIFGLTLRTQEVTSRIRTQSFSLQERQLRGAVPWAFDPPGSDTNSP
Description: Inhibition of human eNOS expressed in HEK293 cells assessed as inhibition A23187 induced nitric oxide production incubated for 24 hrs measured after 18 hrs of […] challenge using 2,3-diaminonaphthalene by fluorescence assay. The format is cell-based. An outline of the steps: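 HEK293 cells transfected for 4 h at 37 °C with human nNOS (10 μg) or human eNOS (15 μg) plasmid (Fugene 6, 3:1). Cells replated at 5e5 cells/mL and dosed with compound at once; SEITU (100 μM final) as positive control. After 24 h, cells activated with A23187 (83 nM final) for eNOS or ionomycin (30 μM final) for nNOS. NO read 18 h later as nitrite-DAN fluorescence.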

The nature of series [4]: Oral bioavailability in mouse at 10 mg/kg. The format is ADME, organism-based. The note with it: in vivo.
The nature of series [5]: Cmax in mouse at 3 mg/kg, iv and 10 mg/kg, po. Type of series: ADME, organism-based. The note with it: in vivo.
Series [6] has as its target T2, Cytochrome P450 3A4 (Homo sapiens, UniProt P08684). Description: Inhibition of human CYP3A4 at >60 uM. Type of series: ADME.
For series [7], the system named is Mus musculus. Description: Inhibition of LPS-induced iNOS activation in BALB/c mouse assessed as plasma nitrate levels administered via oral gavage before LPS challenge measured after 6 to 8 hrs using 2,3-diaminonaphthalene by fluorescence assay. The format is functional. An outline of the steps: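 Male BALB/c mice dosed by oral gavage (90% PEG/5% Tween 80/5% PVP + 0.5% w/v CMC) immediately before LPS (10 mg/kg ip in 0.9% NaCl). Mice killed at 6 h. EDTA plasma analysed for nitrate and drug levels; nitrite measured by DAN fluorescence.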

The target of another series is Cytochrome P450 2C9 (Homo sapiens, UniProt P11712). Description: Inhibition of human CYP2C9 at >60 uM. Type of series: ADME.
Series [8] addresses T2, Cytochrome P450 3A4. Description: Inhibition of human CYP3A4. The format is ADME.
Another series addresses Cytochrome P450 2C19 (Homo sapiens, UniProt P33261). Description: Inhibition of human CYP2C19 at >60 uM. Type of series: ADME.
For series [9], the target named is T3, Cytochrome P450 1A2 (Homo sapiens, UniProt P05177).
T3 sequence (P05177 whole entry): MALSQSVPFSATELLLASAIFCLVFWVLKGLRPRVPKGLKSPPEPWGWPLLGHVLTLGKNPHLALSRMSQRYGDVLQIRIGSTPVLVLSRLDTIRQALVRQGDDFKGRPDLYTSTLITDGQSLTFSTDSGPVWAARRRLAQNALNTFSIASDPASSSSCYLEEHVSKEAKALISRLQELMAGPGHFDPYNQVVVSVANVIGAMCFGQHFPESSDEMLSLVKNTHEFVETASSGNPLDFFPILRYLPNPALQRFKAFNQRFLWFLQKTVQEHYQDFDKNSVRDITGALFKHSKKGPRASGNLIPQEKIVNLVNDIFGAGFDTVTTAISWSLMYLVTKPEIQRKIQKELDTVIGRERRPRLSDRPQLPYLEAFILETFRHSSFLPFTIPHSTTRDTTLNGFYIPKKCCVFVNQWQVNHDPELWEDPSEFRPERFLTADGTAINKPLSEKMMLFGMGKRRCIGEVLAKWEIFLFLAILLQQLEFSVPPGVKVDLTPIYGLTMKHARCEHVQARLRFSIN
Description: Inhibition of human CYP1A2 at >100uM. Type of series: ADME.

A short description of series [10]: Cmax in mouse 10 mg/kg, po. The format is ADME, organism-based. Set-up: dose 10 mg/kg, route oral. The note with it: in vivo.
For series [11], the target named is T3, Cytochrome P450 1A2. Description: Inhibition of human CYP1A2. The format is ADME.
The target of series [12] is T4, Voltage-gated inwardly rectifying potassium channel KCNH2 (Homo sapiens, UniProt Q12809). Description: Inhibition of human ERG at >30 uM by patch clamp assay.
Series [13] has as its target T4, Voltage-gated inwardly rectifying potassium channel KCNH2. Description: Inhibition of human ERG by patch clamp assay. Background: In patch-clamp work, channel activity is measured electrically.
The test system of series [14] is Mus musculus. Description: Antinociceptive activity against formalin-induced pain in mouse assessed as attenuation of nocifensive phase 2 behaviors during phase 2 (25 to 45 mins post formalin injection) administered via oral gavage 30 mins before to formalin challenge. Type of series: functional. An outline of the steps: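 Mice were given compound by oral gavage in PEG/Tween 80/PVP + CMC vehicle 30 min before 20 μL of 5% formalin was injected into the left hind paw. Paw flinching, licking and biting were timed in 5 min bins by a single observer. Read-out was time in nociceptive behaviour at 25-45 min. Mean ± SE, n = 5-6, one-way ANOVA with post hoc tests.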

T2 sequence (P08684 whole entry): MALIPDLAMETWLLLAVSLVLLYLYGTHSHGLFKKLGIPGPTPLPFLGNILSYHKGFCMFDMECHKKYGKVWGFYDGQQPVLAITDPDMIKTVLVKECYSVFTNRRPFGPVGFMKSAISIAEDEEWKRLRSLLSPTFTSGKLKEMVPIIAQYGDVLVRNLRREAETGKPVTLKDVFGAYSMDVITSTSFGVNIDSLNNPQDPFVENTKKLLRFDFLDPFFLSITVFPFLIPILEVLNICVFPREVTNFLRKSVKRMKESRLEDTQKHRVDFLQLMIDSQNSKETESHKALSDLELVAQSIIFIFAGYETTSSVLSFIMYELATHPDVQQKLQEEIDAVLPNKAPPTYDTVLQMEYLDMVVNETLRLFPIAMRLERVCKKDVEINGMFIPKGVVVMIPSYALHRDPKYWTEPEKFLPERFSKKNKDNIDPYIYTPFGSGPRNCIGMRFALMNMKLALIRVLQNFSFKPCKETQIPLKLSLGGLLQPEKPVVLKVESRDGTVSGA
T4 sequence (Q12809 whole entry): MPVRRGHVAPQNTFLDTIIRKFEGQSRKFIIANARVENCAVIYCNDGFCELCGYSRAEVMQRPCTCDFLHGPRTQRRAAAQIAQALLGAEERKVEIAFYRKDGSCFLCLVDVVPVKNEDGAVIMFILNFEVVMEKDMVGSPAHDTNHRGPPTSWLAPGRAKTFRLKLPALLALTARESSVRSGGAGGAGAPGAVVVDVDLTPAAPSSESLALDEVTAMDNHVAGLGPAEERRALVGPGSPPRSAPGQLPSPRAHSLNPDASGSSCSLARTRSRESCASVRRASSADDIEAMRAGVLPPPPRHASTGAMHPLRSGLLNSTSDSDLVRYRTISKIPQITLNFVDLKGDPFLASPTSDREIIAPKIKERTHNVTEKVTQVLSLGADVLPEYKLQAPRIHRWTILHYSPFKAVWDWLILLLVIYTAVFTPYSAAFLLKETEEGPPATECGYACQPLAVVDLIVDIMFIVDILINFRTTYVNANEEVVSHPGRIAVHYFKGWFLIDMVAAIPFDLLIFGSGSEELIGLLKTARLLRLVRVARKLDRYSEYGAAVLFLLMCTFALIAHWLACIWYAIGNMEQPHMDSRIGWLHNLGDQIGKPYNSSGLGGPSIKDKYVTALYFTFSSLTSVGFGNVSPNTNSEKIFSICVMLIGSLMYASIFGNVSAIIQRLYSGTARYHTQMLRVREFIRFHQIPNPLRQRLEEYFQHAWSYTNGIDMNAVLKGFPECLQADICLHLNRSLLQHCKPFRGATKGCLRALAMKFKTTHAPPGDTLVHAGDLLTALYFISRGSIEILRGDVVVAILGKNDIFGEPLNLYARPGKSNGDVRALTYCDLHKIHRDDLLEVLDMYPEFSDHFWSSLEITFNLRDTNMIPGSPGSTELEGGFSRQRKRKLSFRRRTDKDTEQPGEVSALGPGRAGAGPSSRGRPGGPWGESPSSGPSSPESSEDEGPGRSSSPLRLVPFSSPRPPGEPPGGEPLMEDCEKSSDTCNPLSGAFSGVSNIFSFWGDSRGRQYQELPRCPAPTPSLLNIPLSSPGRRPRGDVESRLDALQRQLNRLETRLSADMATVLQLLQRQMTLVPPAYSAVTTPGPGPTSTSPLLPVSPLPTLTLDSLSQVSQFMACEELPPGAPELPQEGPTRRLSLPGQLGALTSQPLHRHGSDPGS
Cytochrome P450 2C19, sequence (P33261 whole entry): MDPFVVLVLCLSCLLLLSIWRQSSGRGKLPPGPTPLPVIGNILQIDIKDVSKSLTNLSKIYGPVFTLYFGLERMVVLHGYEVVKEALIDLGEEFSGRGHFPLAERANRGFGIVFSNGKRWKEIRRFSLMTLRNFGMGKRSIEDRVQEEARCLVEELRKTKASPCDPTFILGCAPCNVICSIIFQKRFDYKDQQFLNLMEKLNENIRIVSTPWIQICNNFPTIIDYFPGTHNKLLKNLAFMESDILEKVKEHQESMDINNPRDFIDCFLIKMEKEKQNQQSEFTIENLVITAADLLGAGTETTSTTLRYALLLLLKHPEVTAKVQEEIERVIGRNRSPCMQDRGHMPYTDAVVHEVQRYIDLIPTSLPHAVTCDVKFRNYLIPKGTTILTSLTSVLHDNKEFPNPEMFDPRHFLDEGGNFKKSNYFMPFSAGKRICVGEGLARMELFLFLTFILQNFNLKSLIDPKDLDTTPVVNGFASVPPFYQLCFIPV
Cytochrome P450 2C9, sequence (P11712 whole entry): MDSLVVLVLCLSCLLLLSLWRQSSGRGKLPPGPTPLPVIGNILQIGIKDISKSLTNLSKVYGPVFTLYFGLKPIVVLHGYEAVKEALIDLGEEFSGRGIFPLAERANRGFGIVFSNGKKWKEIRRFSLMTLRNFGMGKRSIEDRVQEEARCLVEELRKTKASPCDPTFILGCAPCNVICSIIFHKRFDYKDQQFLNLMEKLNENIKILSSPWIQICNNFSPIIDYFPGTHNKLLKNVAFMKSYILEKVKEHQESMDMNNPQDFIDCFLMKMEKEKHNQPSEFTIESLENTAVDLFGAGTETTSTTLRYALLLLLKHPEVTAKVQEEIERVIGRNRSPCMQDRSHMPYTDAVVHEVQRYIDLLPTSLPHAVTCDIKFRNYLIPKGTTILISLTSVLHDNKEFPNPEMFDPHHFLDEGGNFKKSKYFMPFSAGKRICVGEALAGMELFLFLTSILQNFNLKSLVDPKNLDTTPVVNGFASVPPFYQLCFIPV

Usually half-life stands for the time needed for the level to fall by half in the phase considered. The EC50 is the concentration at which the effect is half-maximal. In general, bioavailability refers to the share of a dose that reaches the circulation, judged against a reference dose that is usually intravenous. A higher bioavailability goes with good availability. By Cmax is commonly meant the peak of the concentration-time curve. Take `CC(C)Cc1nc2ccccc2n1Cc1cc(=O)[nH]c2c(F)c(F)ccc12`: the half-life in series [1] is 1.7 h. In series [2], the Vd was determined as 1.1 L/kg. This molecule also gave a clearance in [3] of 12 mL/min/kg. The EC50 at Nitric oxide synthase 3 was > 100 µM. In series [4], this molecule displayed a bioavailability of 81%. The concentration in series [5] peaked (Cmax) at 8700 ng/mL.

A word on the ED50: it is the midpoint of the dose-response relation. Molecule `O=c1cc(Cn2c(C3CCC3)nc3nccnc32)c2cccc(F)c2[nH]1` showed a half-life in series [1] of 1.3 h. The “inhibition (INH)” value on Cytochrome P450 3A4 [6], at Cytochrome P450 2C9, on Cytochrome P450 2C19 and at Cytochrome P450 1A2 [9] was < 50% throughout. In addition, the ED50 in the series on Mus musculus [7] was 1.5 mg/kg. In addition, in series [2], the Vd is 0.47 L/kg. Also, the clearance in [3] was 5.9 mL/min/kg. The EC50 at Cytochrome P450 3A4 [8] was > 60 µM; on Nitric oxide synthase 3, 26 µM; on Cytochrome P450 1A2 [11], > 100 µM. This molecule also showed a bioavailability in series [4] of 91%. Moreover, the peak level in series [10] (Cmax) was 15000 ng/mL.

In series [1], `CC(C)Cc1nc2nccnc2n1Cc1cc(=O)[nH]c2c(F)c(F)ccc12` gave a half-life of 6 h. Also, the “inhibition (INH)” value (against Cytochrome P450 3A4 [6]; at Cytochrome P450 2C19; in series [12]; against Cytochrome P450 1A2 [9]) was < 50% in each case. In addition, the ED50 in the series with Mus musculus [7] was 0.5 mg/kg. For the same molecule, the Vd in [2] was 6.8 L/kg. The same molecule yielded a clearance in [3] of 6.1 mL/min/kg. Also, the EC50 is > 60 µM at Cytochrome P450 3A4 [8], 39 µM at Nitric oxide synthase 3, > 30 µM in series [13] and > 100 µM on Cytochrome P450 1A2 [11]. In addition, the bioavailability in [4] came out at 39%. In series [10], this molecule yielded a Cmax of 3700 ng/mL.

The molecule `O=c1cc(Cn2c(C3CC(F)(F)C3)nc3nccnc32)c2cccc(F)c2[nH]1` showed a half-life in [1] of 4 h. Further, in the series on Mus musculus [7], the ED50 came to 3 mg/kg. Moreover, the Vd in [2] is 0.67 L/kg. Further, in [3], the clearance worked out at 6.2 mL/min/kg. In addition, the EC50 was 23 µM on Cytochrome P450 3A4 [8], > 100 µM on Nitric oxide synthase 3 and 35 µM on Cytochrome P450 1A2 [11]. Further, the bioavailability in series [4] was 55%. Further, in series [5], the Cmax was 8800 ng/mL.

In [1], `O=c1cc(Cn2c(C3CCC3)nc3nccnc32)c2ccc(F)c(F)c2[nH]1` had a half-life of 2.1 h. Also, the results for the ED50 with Mus musculus [7] and in the series on Mus musculus [14] were 1 mg/kg and 13 mg/kg, respectively. The Vd in series [2] is 0.39 L/kg. Further, the clearance in [3] stood at 4.5 mL/min/kg. Moreover, the “inhibition (INH)” value (on Cytochrome P450 2C9; in [12]; at Cytochrome P450 1A2 [9]) was < 50% throughout. Also, the EC50 on Cytochrome P450 3A4 [8] is > 100 µM; on Nitric oxide synthase 3 it was 16.5 µM; in series [13] it was > 30 µM; on Cytochrome P450 1A2 [11], > 100 µM. In addition, in [4], the bioavailability stood at 62%. For the same molecule, in [5], the Cmax was 15000 ng/mL.

Values taken from ChEMBL document CHEMBL1800057, “Discovery of dual inducible/neuronal nitric oxide synthase (iNOS/nNOS) inhibitor development candidate 4-((2-cyclobutyl-1H-imidazo[4,5-b]pyrazin-1-yl)methyl)-7,8-difluoroquinolin-2(1H)-one (KD7332) part 2: identification of a novel, potent, and selective series of benzimidazole-quinolinone …” (J Med Chem, 2010).
